# This excerpt belongs to a sample that is enriched for hits.
# bCat KO growth = beta-catenin-lacking colon tumor cell growth suppression | viability, % at 10 µM | HCT116 beta-catenin knockout viability, CellTiter-Glo, 60 h; active compounds read low | AID 818 | hit rate 1.5% among 140,000;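 active = viability at or under a set limit, the compound median less 4 SD, cut at about 6% in these data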;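 note: 0% = Hyamine 1622 control at 20 µM and 100% = untreated cell control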
# Lung fibro prol = blocks proliferation of human lung fibroblasts | AID 719 | viability, % at 10 µM | LL 47 human lung fibroblast viability, ATP luminescence; active compounds read low | hit rate 1.1% among 85,000;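 active = viability at or below 50% in the single dose screen; inactive = viability above 50%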;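 note: compound exposure lasted 72 h before the ATP readout; 100% = median luminescence of untreated cell-only wells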
#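 Test system: LL 47 human lung fibroblasts; Quantity: 1,150 cells/well; Buffer or medium: IMEM plus 15% FBS; Dosing: tenfold compound dosing solution, DMSO at 0.1%; Timing: overnight cell rest, 72 h compound treatment at 37 °C; Detection: ATP-based CellTiter-Glo luminescent readout; Read-out basis: viability percentage against median untreated-cell control; Controls: cell-only wells, no compound.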
# PTEN del growth = growth suppressors of cells with PTEN tumor suppressor deletion | hit rate 1.2% among 140,000 | viability, % at 10 µM | HCT116 PTEN-null viability, CellTiter-Glo, 60 h; active compounds read low;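 active = viability at or below a set limit, 4 SD under the median of all tested compounds, cut at about 3.7% in these data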;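 note: PTEN knockout HCT116 line with beta catenin targeted HCT116 as companion control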
# HUVEC prolif 384 = blocks proliferation of human endothelial cells; HUVEC proliferation, CellTiter-Glo luminescence, 72 h; active compounds read low; viability, % at 10 µM (by protocol); hit rate 1.1% among 86,000; AID 648;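 active = viability at or below 30%; inactive = viability above 30%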;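 note: 100% = median luminescence of DMSO-only cell control wells on each plate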
# H69AR growth 86K = blocks growth of human H69AR lung tumor cells; H69AR lung tumor viability, ATP luminescence, 72 h; active compounds read low; hit rate 6% among 85,000; viability, % at 10 µM;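 active = viability at or below 40%; inactive = viability above 40%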;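 note: multidrug resistant small cell line overexpressing MRP-1 efflux transporter; 100% = mean luminescence of untreated control wells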
# Starred values were filed as active, the others as inactive; / = no result given.
SMILES,bCat KO growth,Lung fibro prol,PTEN del growth,HUVEC prolif 384,H69AR growth 86K
O=c1c2ccccc2nc(-c2ccco2)n1Cc1ccccc1,91.3,86.5,88.8,78.7,73.3
Cc1ccc2oc(=O)c3cnn(CC(=O)N4CCN(c5ccccc5)CC4)c3c2c1,77.2,95.9,76.6,83.5,75.3
O=C(COC(=O)CNS(=O)(=O)c1ccc2ccccc2c1)Nc1ccccc1Sc1ccccc1,80.5,/,84.4,/,/
CC(C)NCCCCOc1ccccc1-c1ccccc1,78.8,/,76.0,/,/
Cc1cc(Cl)ccc1OCc1nc(-c2ccc(O)cc2)n[nH]1,91.9,111.0,88.5,72.4,22.0*
COc1cc2cc(Oc3ccc4ccc(=O)oc4c3)c(=O)oc2cc1O,81.6,/,89.6,/,/
Cc1nc(N2CCN(C)CC2)c2c(C)c(C(=O)Nc3ccc(C)c(F)c3)sc2n1,10.8,43.5*,9.6,3.7*,49.1
Cc1nn(C(=O)N2CCOCC2)c(C)c1C,0.9*,92.9,0.9*,90.2,99.1
COc1ccccc1NC(=O)C1C2C=CC(O2)C1C(=O)O (stereo not drawn),92.0,49.7*,97.2,92.0,93.1
O=C(COc1ccc(S(=O)(=O)N2CCOCC2)cc1)Nc1ccc(Cl)c(C(F)(F)F)c1,37.8,58.9,28.0,52.2,25.0*
COC(=O)/C=C1\C(=O)N(c2nc3ccc(OC)cc3s2)C(=S)N1c1ccc(F)cc1,84.7,/,78.3,/,/
CCn1c(=O)c(C(=O)CN2CCN(S(=O)(=O)c3cc(C)ccc3C)CC2)c(N)n(Cc2ccccc2)c1=O,55.9,/,55.0,/,/
NS(=O)(=O)c1ccc(S(=O)(=O)N2CCCC2)cc1,102.0,104.3,92.4,106.2,102.0
Cc1c(C=O)c(=O)n(-c2ccccc2)n1-c1ccccc1,89.7,/,105.3,/,/
COc1cc2c(cc1OC)C(/C(C#N)=N\O)=NC(C)(C)C2,93.7,105.9,88.5,105.1,99.5
COc1ccc(/C=N/n2c(SC)nnc2-c2ccccc2)c(OC)c1OC,27.6,60.4,31.4,43.4,30.2*
CCOC(=O)c1c(-c2ccccc2)csc1NC(=O)/C(C#N)=C/c1ccc(O)c(OC)c1,79.7,/,82.5,/,/
COc1ccc(N(C(=O)c2ccco2)S(=O)(=O)c2ccccc2)cc1,81.8,/,72.5,/,/
Cc1nn(-c2ccccc2)c(C)c1/C=N/NC(=O)c1ccccc1NS(=O)(=O)c1cccs1,94.2,/,90.2,/,/
COC(=O)c1cn(CC(=O)N2C(C)CCCC2C)c2ccccc12 (stereo not drawn),95.7,108.8,99.4,99.2,74.8
CC1=CC(=O)c2ccccc2C1=O,43.9,/,41.3,/,/
COCC(=O)n1nc(-c2ccc(Cl)cc2)nc1NCc1ccc(F)cc1,67.6,79.2,75.3,58.1,32.7*
CCOc1ccc(S(=O)(=O)N2c3ccccc3CC2C)cc1 (stereo not drawn),12.7,51.6,12.8,47.8,24.7*
COc1ccc(Nc2nc(-c3sc(NC(C)=O)nc3C)cs2)cc1,94.8,73.4,94.6,36.5,13.4*
COc1ccc(Oc2c(Cl)cnn(-c3ccc(C)cc3)c2=O)cc1,5.5*,/,15.1,/,/
SMILES,bCat KO growth,Lung fibro prol,PTEN del growth,HUVEC prolif 384,H69AR growth 86K
CNc1nc(-c2ccccn2)nnc1-c1ccccc1,18.7,13.5*,21.2,11.1*,67.6
O=c1c2ccccc2sn1-c1ccc(S(=O)(=O)N2CCCCC2)cc1,/,37.3*,/,62.1,43.5
c1ccc(CN2C3=NCCN3c3ccccc32)cc1,96.3,/,95.9,/,/
Nc1nc2ccc(S(=O)(=O)N3CCCCC3)cc2s1,90.7,47.4*,82.6,81.5,0.7*
Cc1ccc2cc(CN(CC3CCCO3)S(=O)(=O)c3ccccc3)c3nnnn3c2c1 (stereo not drawn),70.8,93.8,76.7,96.3,12.2*
CCOc1ccccc1NC(=O)CCSc1nc2n[nH]c(C)c2c(=N)n1-c1ccccc1Cl,13.7,56.1,15.5,51.6,6.5*
COc1cccc(-c2ccc(C#N)c(SCC(=O)NCCc3cccc(Cl)c3)n2)c1,71.3,/,73.4,/,/
CC(=O)N1c2ccccc2N(Cc2ccc(C)cc2C)C(=O)C1(C)C,12.3,45.7*,12.4,50.0,23.4*
CC(/C=N/Nc1nc(C)cc(C)n1)=C\c1ccc(C(C)C)cc1,73.0,/,80.1,/,/
Cc1cc(Nc2ccccc2)n(C(=O)c2ccc(Cl)cc2)n1,93.2,89.7,98.2,86.3,68.6
COc1cccc2sc(N(CCCN(C)C)C(=O)c3sc4ccccc4c3Cl)nc12,95.8,/,97.9,/,/
CCCC[n+]1ccn(C2=C([O-])c3ccccc3C(=O)/C2=N\S(=O)(=O)c2ccc(Br)cc2)c1,37.0,/,48.5,/,/
CCCCNC(=S)N/N=C1\C(=O)c2cccc3cccc1c23,84.1,/,89.2,/,/
COc1ccc(OC)c(-c2cc(C(=O)N3CCN(c4ncccn4)CC3)c3ccccc3n2)c1,75.8,87.9,63.3,57.6,29.7*

# Assay outcomes deposited in PubChem by SRMLSC.
